Shown are actives, neighbours in structure and some others; about 12% of the full set was active somewhere.
ABCB1 inh: blocks JC-1 efflux by human ABCB1 transporter. P08183. CCRF-Adr cells, flow cytometry. inhibition, % at 6.6 µM. hit rate 0.067% among 190,000. AID 1326; in the data active = inhibition above about 40%;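 note: higher value means more JC-1 retained so stronger ABCB1 efflux block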
ABCG2 inh: inhibitors of human ABCG2 transporter, ABCB1 counter-screen; Q9UNQ0; IgMXP3 cells, JC-1 efflux, flow cytometry; inhibition, % at 6.6 µM; hit rate 0.1% among 190,000;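 active = inhibition above 80%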
Target sequence (Q9UNQ0 whole entry, looked up): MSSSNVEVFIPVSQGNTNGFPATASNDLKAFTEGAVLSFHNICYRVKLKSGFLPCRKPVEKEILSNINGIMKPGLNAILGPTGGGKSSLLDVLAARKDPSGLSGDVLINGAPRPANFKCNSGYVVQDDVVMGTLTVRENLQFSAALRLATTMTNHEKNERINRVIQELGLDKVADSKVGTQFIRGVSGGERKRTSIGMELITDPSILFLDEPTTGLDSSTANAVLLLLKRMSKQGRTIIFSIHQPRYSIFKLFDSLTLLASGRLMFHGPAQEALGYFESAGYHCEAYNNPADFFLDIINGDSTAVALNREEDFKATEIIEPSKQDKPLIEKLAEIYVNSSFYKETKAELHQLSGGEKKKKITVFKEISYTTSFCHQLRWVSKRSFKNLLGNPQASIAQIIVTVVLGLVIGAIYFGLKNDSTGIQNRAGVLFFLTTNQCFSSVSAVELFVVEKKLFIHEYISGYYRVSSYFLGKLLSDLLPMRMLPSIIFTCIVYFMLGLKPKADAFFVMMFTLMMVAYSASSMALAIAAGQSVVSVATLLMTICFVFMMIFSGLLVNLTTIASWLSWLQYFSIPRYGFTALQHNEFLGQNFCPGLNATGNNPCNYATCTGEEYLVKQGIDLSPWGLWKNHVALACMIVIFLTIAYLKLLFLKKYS
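test system = two drug-resistant human cell lines, ABCG2 and ABCB1 | amount = 3 million cells/mL final, two lines in 1:1 ratio | reagent = JC-1 transporter substrate | doses = one concentration, 6.6 µM final | incubation = 10 min at 25 °C | signal = flow cytometric JC-1 green MFI at 530 nm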
RAM inhibit: yeast RAM network inhibition; S. cerevisiae dse1pr::URA3 reporter, 5-FOA growth OD615, 2 d; analog-sensitive cbk1-as2 kinase mutant strain; inhibition, % at 50 µM; hit rate 1.8% among 190,000; AID 868;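 active = inhibition above a set limit, 3 SD over mean compound inhibition, cut at about 8.4% in these data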;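 note: inhibition rescues growth on 5-FOA so higher OD means more RAM inhibition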
WT yeast gro inh: growth inhibition of WT yeast, mitochondrial fusion screen | inhibition, % at 10 µM | hit rate 2.1% among 190,000 | mitochondrial fusion phenotypic screen, WT strain; in the data active = inhibition above about 58%; tested in S. cerevisiae
Lmaj promast: Leishmania major promastigote growth inhibition; hit rate 9% among 200,000; inhibition, % at 10 µM; Leishmania major promastigotes, resazurin fluorescence viability; in the data active = inhibition above about 50%;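 note: promastigotes grown with compound for 44 hours at 28 °C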
ABCB1 confirm: confirmation of human ABCB1 transporter inhibitors, ABCG2 counter-screen | inhibition, % at 6.6 µM | hit rate 7% among 270 | shares compounds with ABCG2 inh | CCRF-Adr cells, JC-1 efflux, flow cytometry;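 active = inhibition of pump activity above 50%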
ABCG2 single pt: inhibits human ABCG2 efflux, confirmed at single point | shares compounds with ABCG2 inh | IgMXP3 cells, JC-1 efflux, flow cytometry | inhibition, % at 6.6 µM | hit rate 6% among 270 | AID 1453;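 active = inhibition above 50%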
IgMXP3 fluor: IgMXP3 autofluorescence flag for ABCG2 confirmation; shares compounds with ABCG2 inh; IgMXP3 cells, compound autofluorescence 488/530 nm, flow; active compounds read high; fluorescence at 6.6 µM; hit rate 30% among 270; AID 1480;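 active = fluorescence in ABCG2-expressing cells above the plate's control-well mean plus 3 SD, cut at about 15 in these data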
CCRF autofluor: CCRF-Adr autofluorescence flag for ABCB1 confirmation; CCRF-Adr cells, compound autofluorescence 488/530 nm, flow cytometry; active compounds read high; fluorescence at 6.6 µM; shares compounds with ABCG2 inh; hit rate 30% among 270; AID 1483;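 active = fluorescence beyond the plate control mean plus 3 SD, with a fluorescence-to-maximum score over 2, cut at about 25 in these data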
Numbers stand for hits; i = inactive; nt = not tested or not shown.

SMILES | ABCB1 inh | ABCG2 inh | RAM inhibit | WT yeast gro inh | Lmaj promast | ABCB1 confirm | ABCG2 single pt | IgMXP3 fluor | CCRF autofluor
CCCN1C(=O)/C(=C\C=C2\N(CC)c3ccccc3C2(C)C)SC1=S | 68.2 | 104.0 | i | i | i | i | i | 63 | 252
CCNC(=O)Cn1c(=O)c(=O)n(Cc2ccccc2)c2ccc(Cl)cc21 | i | 94.9 | i | i | i | i | i | i | 27.4
Nc1nc(N)nc(-c2ccc(Oc3ccccc3)cc2)n1 | i | i | i | i | i | nt | nt | nt | nt
Cc1ccc(C(=O)N/C(=C\c2ccccc2)C(=O)NCc2cccnc2)cc1 | i | i | i | i | i | nt | nt | nt | nt
Cc1ccc(C)c(OCC(=O)Nc2ccc3c(c2)OCO3)c1C | i | i | i | i | i | nt | nt | nt | nt
O=C(COC(=O)c1ccccc1OCC(=O)Nc1ccc(Br)cc1)Nc1ccccc1 | i | 83.6 | i | i | 65.1 | i | i | i | i
O=C(COc1ccccc1)N1CCN(S(=O)(=O)c2cccc([N+](=O)[O-])c2)CC1 | i | i | i | i | i | nt | nt | nt | nt
CN(C)c1ccc(/C=C2\N=C(c3ccc(Cl)c([N+](=O)[O-])c3)NC2=O)cc1 | 83.0 | 83.4 | i | i | i | i | i | 74.7 | 93.7
COc1ccc(C(C(=O)NCC2CCCO2)N(C(=O)CNC(=O)c2cccs2)c2ccccc2C)cc1OC (stereo not drawn) | i | i | i | i | i | nt | nt | nt | nt
Cc1ccc(/C=C2\CCC3=C2OC(N)=C(C#N)C3c2ccc(C)cc2)cc1 (stereo not drawn) | 56.2 | 85.3 | i | i | 100.4 | i | i | 65.5 | 87.1
COc1ccc(CCNCC2C(Oc3ccc(Cl)cc3)C(=O)N2c2ccccc2C)cc1OC (stereo not drawn) | 53.1 | i | i | i | i | i | i | i | i
CC(=O)Nc1ccc(S(=O)(=O)N2CC3(C)CC2CC(C)(C)C3)cc1 (stereo not drawn) | i | i | i | i | i | nt | nt | nt | nt
CNc1nc2cc([N+](=O)[O-])c([N+](=O)[O-])cc2nc1NC | i | 123.6 | i | i | i | i | 69.3 | 20.8 | 30.5
CCOC(=O)c1sc(NN=C(C(=O)OC)C(=O)OC)c(C(=O)OCC)c1C | i | 125.8 | i | i | i | i | i | i | i
COCCN1CC(O)=C(c2nc3ccccc3c(=O)[nH]2)C1=N | i | i | i | i | i | nt | nt | nt | nt
CCOc1ccc(OCc2cccc(C(=O)N/N=C/c3cccnc3)c2)cc1 | i | 87 | i | i | 58 | i | i | i | i
O=C(NCc1ccccn1)NC12CC3CC(CC(C3)C1)C2 | i | i | i | i | i | nt | nt | nt | nt
Fc1ccccc1NC(=S)N(CCCN1CCOCC1)Cc1cccnc1 | i | i | i | i | i | nt | nt | nt | nt
Cc1cccc(C(=O)N/N=C/c2ccc3c(c2)OCO3)n1 | i | i | i | i | i | nt | nt | nt | nt
COc1ccc(/C=N/NC(=O)c2ccccc2F)cc1CN1CCN(c2ccc(F)cc2)CC1 | 52.2 | i | i | i | 67.4 | i | i | i | i
Cc1ccc(-c2c(C(=O)NCc3ccc(F)cc3)oc(=O)c3ccccc23)cc1 | i | 83.1 | i | 61.8 | 74.2 | i | i | i | i
O=C(COC(=O)/C=C/c1ccc([N+](=O)[O-])cc1)NC(c1ccccc1)c1ccccc1 | i | i | i | i | i | nt | nt | nt | nt
Cn1c(C(=O)OC(C(=O)NC2CCCC2)c2ccncc2)cc2sccc21 (stereo not drawn) | i | i | i | i | i | nt | nt | nt | nt
Cc1ccc(NC(=O)c2ccc(COc3ccc4c(c3)CCC4)cc2)c(C)c1 | i | i | i | i | i | nt | nt | nt | nt
COc1ccc(CN2C(=O)c3ccccc3C2=O)cc1C(=O)Nc1ccccc1N1CCOCC1 | 43 | i | i | i | i | 72 | i | i | i
